Assay results collected from several papers.
Compare with care: the assays were run in different laboratories.
Cell line: A549
Effect on: cell growth or viability
Method: CCK-8

NCCC(=O)Nc1ccccc1/N=c1\cc(-c2ccc3nc(N)oc3c2)oc2ccc(F)cc12 — inhibition (1 µM): 42.4%
C#CCn1cnc2ccc(-c3ccc(NC(=O)CCCC)nc3)cc2c1=O — IC50 (72 h): > 10 µM
O=C(Nc1ccc(Cl)cc1)Nc1ccc(-c2cn(Cc3ccc(Cl)cc3)nn2)cc1 — viability (50 µM, 72 h): 79.6%
CCCC(=O)Nc1ccc(-c2ccc3ncn(Cc4ccccc4)c(=O)c3c2)cn1 — IC50 (72 h): > 10 µM
O=C(NCc1cn(Cc2ccc(Cl)cc2)nn1)Nc1ccccc1Br — viability (20 µM, 72 h): 86.4%
COc1ccc(NC(=O)Nc2ccc(-c3cn(Cc4ccc(Br)cc4)nn3)cc2)cc1 — viability (50 µM, 72 h): 101%
CCCCC(=O)Nc1ccc(-c2ccc3ncn(CCCF)c(=O)c3c2)cn1 — IC50 (72 h): 1.79 µM
COc1ccc2/c(=N/c3ccccc3NC(=O)[C@@H](N)C(C)(C)C)cc(-c3ccc4c(c3)OCO4)oc2c1 — inhibition (1 µM): -3.68%
COc1ccc(NC(=O)Nc2cccc(-c3cn(Cc4ccccc4C)nn3)c2)cc1 — viability (20 µM, 72 h): 137%
COc1ccc2/c(=N/c3ccccc3NC(=O)[C@H](C)N)cc(-c3ccc4c(c3)OCCO4)oc2c1 — inhibition (1 µM): -2.21%
CCCCC(=O)Nc1ccc(-c2ccc3ncn(CCC)c(=O)c3c2)cc1F — IC50 (72 h): > 10 µM
COc1ccc(NC(=O)Nc2cccc(-c3cn(Cc4ccc(C)cc4)nn3)c2)cc1 — viability (50 µM, 72 h): 190%
